In ChEMBL document CHEMBL2157969, “Chalcone inhibitors of the NorA efflux pump in Staphylococcus aureus whole cells and enriched everted membrane vesicles” (Bioorg Med Chem, 2012):
Activity calls are given as the source filed them. No cut-off for these calls is given here.

Experiments:
[1] = target: T1, Quinolone resistance protein NorA (Staphylococcus aureus) (UniProt P0A0J7); assay: Inhibition of Staphylococcus aureus SA-1199B NorA expressed in Escherichia coli DH10B assessed as inhibition of Hoechst 33342 dye efflux at 10 uM by spectrofluorometric analysis in presence of 50 uM Mg2+
T1 sequence (whole entry): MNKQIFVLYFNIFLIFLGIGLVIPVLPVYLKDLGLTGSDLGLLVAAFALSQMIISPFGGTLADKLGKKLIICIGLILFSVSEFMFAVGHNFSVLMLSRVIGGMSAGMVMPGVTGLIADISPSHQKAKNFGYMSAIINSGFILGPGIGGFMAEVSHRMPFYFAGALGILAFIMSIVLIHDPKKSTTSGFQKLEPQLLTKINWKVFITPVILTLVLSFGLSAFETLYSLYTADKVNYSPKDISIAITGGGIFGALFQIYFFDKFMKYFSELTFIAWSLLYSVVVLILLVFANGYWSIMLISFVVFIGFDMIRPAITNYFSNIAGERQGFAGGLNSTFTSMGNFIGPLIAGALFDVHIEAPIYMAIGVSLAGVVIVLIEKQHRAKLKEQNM
Summary of the method: (§1)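 Everted membrane vesicles from E. coli DH10B carrying pTrcHis2C-norA, made by French press with 0.1 mM PMSF and 0.1 mg/mL DNase; pTrc99A vesicles serve as control. Vesicles at 80 µg protein/mL in 50 mM potassium HEPES, 8.5 mM NaCl, 2 mM MgCl₂, pH 7.2. Hoechst 33342 added, then Mg²⁺-ATP to energise, inhibitor at 150–160 s.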

[2] = target: T1, Quinolone resistance protein NorA (Staphylococcus aureus); assay: Inhibition of Staphylococcus aureus SA-1199B NorA expressed in Escherichia coli DH10B assessed as inhibition of Hoechst 33342 dye efflux at 10 uM after 150 to 160 secs by spectrofluorometric analysis in presence of 50 uM Mg2+; summary of the method: as §1

## CC(C)[C@@H]1NC(=O)[C@H](C)OC(=O)[C@@H](C(C)C)NC(=O)[C@@H](C(C)C)OC(=O)[C@H](C(C)C)NC(=O)[C@H](C)OC(=O)[C@@H](C(C)C)NC(=O)[C@@H](C(C)C)OC(=O)[C@H](C(C)C)NC(=O)[C@H](C)OC(=O)[C@@H](C(C)C)NC(=O)[C@@H](C(C)C)OC1=O
[1]
  inhibition: Active
[2]
  inhibition: Active
